As a reminder, the Ki is a dissociation constant, usually derived from enzyme kinetics or from competition with a known ligand.

Results on 14 compounds are retold here after ChEMBL document CHEMBL3596173, “Structural Requirements for CNS Active Opioid Glycopeptides” (J Med Chem, 2015).

Non-standard residues stand in square brackets, D forms with d. Residues, ends and D or L forms follow the SMILES beside them. *: point of attachment. βGlc = OC[C@H]1O[C@@H](*)[C@H](O)[C@@H](O)[C@@H]1O; Aib = CC(C)(N)C(=O)O; GABA = NCCCC(=O)O Bounds are passed on as bounds.

For assay [1], the target named is T1, Delta-type opioid receptor (Homo sapiens, UniProt P41143). As to the kind of experiment: Displacement of [3H]-naltrindole from human delta opioid receptor expressed in CHO cells after 3 hrs by scintillation counting analysis. It is filed as cell-based. In outline: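 Binding used CHO-cell membranes bearing human δ receptor and 0.2 nM (final) [3H]naltrindole, incubated 3 h at 25 °C in 50 mM Tris-HCl pH 7.5. Nonspecific binding was defined with 100 μM naloxone. Samples were glass-fiber filtered, washed with cold buffer and scintillation counted. IC50 came from a log-probit least-squares fit and was converted to Ki as IC50/(1+S).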
For orientation: Loss of bound radioactivity is the signal in a displacement assay; it reports binding, not function.

In the next assay the target is Mu-type opioid receptor (Homo sapiens, UniProt P35372). Nature of the assay: Displacement of [3H]-DAMGO from human mu opioid receptor expressed in CHO cells after 60 mins by scintillation counting analysis. It counts as cell-based. In outline:
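Membranes from CHO cells stably expressing human μ receptor were incubated with 0.25 nM (final) [3H]DAMGO in 50 mM Tris-HCl pH 7.5 for 60 min at 25 °C. Bound radioligand was separated by glass-fiber filtration with cold buffer washes and counted by scintillation. IC50 came from a least-squares log-probit fit, and Ki from IC50/(1+S).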

Assay [2] has as its target Kappa-type opioid receptor (Homo sapiens, UniProt P41145). Nature of the assay: Displacement of [3H]-U69593 from human kappa opioid receptor expressed in CHO cells after 60 mins by scintillation counting analysis. It is filed as cell-based. The essentials: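 Human κ receptor stably expressed in CHO cells was used as a membrane prep. It was incubated with 1 nM (final) [3H]U69,593 for 60 min at 25 °C in 50 mM Tris-HCl pH 7.5, with 10 μM naloxone defining nonspecific binding. Samples were filtered through glass-fiber filters presoaked ≥30 min in 0.1% polyethylenimine, washed cold and scintillation counted. Ki was derived from a log-probit IC50 via IC50/(1+S).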

Assay [3] has as its target T1, Delta-type opioid receptor. Nature of the assay: Displacement of [3H]-naltrindole from human delta opioid receptor expressed in CHO cells at 10 uM after 3 hrs by scintillation counting analysis relative to control. It is filed as cell-based.
Assay [4] deals with Mus musculus. As to the kind of experiment: Antinociceptive activity in icv dosed CD-1 mouse by 55 degC warm water tail-flick test. It is filed as functional. The essentials: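 Male CD-1 mice (27−30 g), 8−10 per group. Compound in distilled water, given icv under light ether anaesthesia, 2 mm caudal and 2 mm lateral from bregma. 55 °C warm-water tail-flick: baseline latency taken first, and mice not responding within 5 s excluded. Retested at various times after dosing. %Antinociception = 100(test − control latency)/(10 − control latency). A50 doses derived.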
In general terms: Thermal pain tests record how soon the animal reacts.

Assay [5] concerns Mus musculus. As to the kind of experiment: Antinociceptive activity in iv dosed CD-1 mouse by 55 degC warm water tail-flick test. It counts as functional. The essentials:
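Male CD-1 mice (27−30 g), 8−10 per group. Compound in 0.9% saline, injected into the tail vein at 0.1 mL/10 g after the vein was dilated in 40 °C water. Tail immersion in 55 °C water, with baseline latency first and 5 s non-responders excluded. Tested at intervals post-dose. %Antinociception = 100(test − control latency)/(10 − control latency). A50 values obtained.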

T1 sequence (P41143 whole entry): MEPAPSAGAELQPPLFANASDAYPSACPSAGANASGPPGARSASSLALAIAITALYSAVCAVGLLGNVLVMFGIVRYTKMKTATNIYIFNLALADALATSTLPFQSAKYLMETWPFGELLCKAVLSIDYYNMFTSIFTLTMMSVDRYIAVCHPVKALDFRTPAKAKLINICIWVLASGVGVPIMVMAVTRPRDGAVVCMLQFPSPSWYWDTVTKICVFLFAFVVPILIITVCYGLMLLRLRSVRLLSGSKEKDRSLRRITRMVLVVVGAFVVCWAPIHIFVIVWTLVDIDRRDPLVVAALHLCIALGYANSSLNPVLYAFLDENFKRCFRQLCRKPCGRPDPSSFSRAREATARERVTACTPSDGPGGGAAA
Kappa-type opioid receptor, sequence (P41145 whole entry): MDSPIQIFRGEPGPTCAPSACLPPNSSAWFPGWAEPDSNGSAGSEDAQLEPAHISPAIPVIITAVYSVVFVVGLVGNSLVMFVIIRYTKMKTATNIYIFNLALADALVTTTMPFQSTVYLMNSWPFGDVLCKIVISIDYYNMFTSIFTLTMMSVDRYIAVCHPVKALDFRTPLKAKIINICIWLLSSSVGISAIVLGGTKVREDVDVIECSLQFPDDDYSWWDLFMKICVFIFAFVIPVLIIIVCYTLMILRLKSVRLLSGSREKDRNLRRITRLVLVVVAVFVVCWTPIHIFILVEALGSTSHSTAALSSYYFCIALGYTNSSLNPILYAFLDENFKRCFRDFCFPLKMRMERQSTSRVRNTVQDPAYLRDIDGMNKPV
Mu-type opioid receptor, sequence (P35372 whole entry): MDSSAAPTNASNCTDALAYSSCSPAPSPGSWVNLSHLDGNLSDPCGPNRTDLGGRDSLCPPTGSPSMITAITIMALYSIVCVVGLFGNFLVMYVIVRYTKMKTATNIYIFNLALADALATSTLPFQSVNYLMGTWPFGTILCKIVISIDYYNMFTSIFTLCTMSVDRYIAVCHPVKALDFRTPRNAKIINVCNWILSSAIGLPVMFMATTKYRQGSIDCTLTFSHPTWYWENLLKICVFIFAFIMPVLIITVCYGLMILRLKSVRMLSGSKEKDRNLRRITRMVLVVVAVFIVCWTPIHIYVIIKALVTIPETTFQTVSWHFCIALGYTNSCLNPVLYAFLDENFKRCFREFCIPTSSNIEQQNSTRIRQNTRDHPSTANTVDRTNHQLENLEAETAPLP

Consider `CC(C)C[C@H](NC(=O)[C@H](CO[C@@H]1O[C@H](CO)[C@@H](O)[C@H](O)[C@H]1O)NC(=O)[C@H](CCCCN)NC(=O)[C@H](CC(C)C)NC(=O)[C@H](C)NC(=O)[C@H](CCCCN)NC(=O)[C@H](CCC(=O)O)NC(=O)C(C)(C)NC(=O)[C@H](CC(C)C)NC(=O)[C@H](CC(N)=O)NC(=O)CCNC(=O)[C@H](Cc1ccccc1)N(C)C(=O)CNC(=O)[C@@H](C)NC(=O)[C@@H](N)Cc1ccc(O)cc1)C(N)=O`, for which the figures for the Ki (in assay [1]; at Mu-type opioid receptor; in assay [2]) were 1400 nM, 4.8 nM and 200 nM, respectively.

For `CC(C)C[C@H](NC(=O)[C@H](CO[C@@H]1O[C@H](CO)[C@@H](O)[C@H](O)[C@H]1O)NC(=O)[C@H](CCCCN)NC(=O)[C@H](CC(C)C)NC(=O)[C@H](C)NC(=O)[C@H](CCCCN)NC(=O)[C@H](CCCCN)NC(=O)C(C)(C)NC(=O)[C@H](CC(C)C)NC(=O)[C@H](CC(N)=O)NC(=O)CNC(=O)CNC(=O)[C@H](Cc1ccccc1)N(C)C(=O)CNC(=O)[C@@H](C)NC(=O)[C@@H](N)Cc1ccc(O)cc1)C(N)=O`, the figures for the Ki (on Mu-type opioid receptor; in assay [2]) were 21 nM and 430 nM, respectively. Also, the Activity in assay [3] is 0%.

Regarding `CC(C)C[C@H](NC(=O)[C@H](CO[C@@H]1O[C@H](CO)[C@@H](O)[C@H](O)[C@H]1O)NC(=O)[C@H](CC(N)=O)NC(=O)[C@H](CC(C)C)NC(=O)[C@H](C)NC(=O)[C@H](CC(N)=O)NC(=O)[C@H](CC(N)=O)NC(=O)C(C)(C)NC(=O)[C@H](CC(C)C)NC(=O)[C@H](CC(N)=O)NC(=O)CNC(=O)CNC(=O)[C@H](Cc1ccccc1)N(C)C(=O)CNC(=O)[C@@H](C)NC(=O)[C@@H](N)Cc1ccc(O)cc1)C(N)=O`, the Ki at Mu-type opioid receptor worked out at 5.2 nM; in assay [2], 340 nM. For the same compound, the Activity in assay [3] came out at 22%.

`CC(C)C[C@H](NC(=O)[C@H](CO[C@@H]1O[C@H](CO)[C@@H](O)[C@H](O)[C@H]1O)NC(=O)[C@H](CCCCN)NC(=O)[C@H](CC(C)C)NC(=O)[C@H](C)NC(=O)[C@H](CCCCN)NC(=O)[C@H](CCC(=O)O)NC(=O)C(C)(C)NC(=O)[C@H](CC(C)C)NC(=O)[C@H](CC(N)=O)NC(=O)[C@@H]1CCCN1C(=O)[C@@H]1CCCN1C(=O)[C@H](Cc1ccccc1)N(C)C(=O)CNC(=O)[C@@H](C)NC(=O)[C@@H](N)Cc1ccc(O)cc1)C(N)=O`: the Ki in assay [1] was 2300 nM; on Mu-type opioid receptor, 15 nM; in assay [2], 19 nM.

As for `CC(C)C[C@H](NC(=O)[C@H](CO[C@@H]1O[C@H](CO)[C@@H](O)[C@H](O)[C@H]1O)NC(=O)[C@H](CCCCN)NC(=O)[C@H](CC(C)C)NC(=O)[C@H](C)NC(=O)[C@H](CCCCN)NC(=O)[C@H](CCC(=O)O)NC(=O)C(C)(C)NC(=O)[C@H](CC(C)C)NC(=O)[C@H](CC(N)=O)NC(=O)[C@@H]1CCCN1C(=O)CNC(=O)[C@H](Cc1ccccc1)N(C)C(=O)CNC(=O)[C@@H](C)NC(=O)[C@@H](N)Cc1ccc(O)cc1)C(N)=O`, the Ki came to 840 nM in assay [1], 3.2 nM at Mu-type opioid receptor and 45 nM in assay [2].

As to `CC(C)C[C@H](NC(=O)[C@H](CO[C@@H]1O[C@H](CO)[C@@H](O)[C@H](O)[C@H]1O)NC(=O)[C@H](CCCCN)NC(=O)[C@H](CC(C)C)NC(=O)[C@H](C)NC(=O)[C@H](CCCCN)NC(=O)[C@H](CCC(=O)O)NC(=O)C(C)(C)NC(=O)[C@H](CC(C)C)NC(=O)[C@H](CC(N)=O)NC(=O)[C@@H]1CCCN1C(=O)CCNC(=O)[C@H](Cc1ccccc1)N(C)C(=O)CNC(=O)[C@@H](C)NC(=O)[C@@H](N)Cc1ccc(O)cc1)C(N)=O`, the values for the Ki (in assay [1]; on Mu-type opioid receptor; in assay [2]) were 1200 nM, 5.6 nM and 100 nM, respectively.

Regarding `CC(C)C[C@H](NC(=O)[C@H](CO[C@@H]1O[C@H](CO)[C@@H](O)[C@H](O)[C@H]1O)NC(=O)[C@H](CCCCN)NC(=O)[C@H](CC(C)C)NC(=O)[C@H](C)NC(=O)[C@H](CCCCN)NC(=O)[C@H](CCC(=O)O)NC(=O)C(C)(C)NC(=O)[C@H](CC(C)C)NC(=O)[C@H](CC(N)=O)NC(=O)[C@H](C)NC(=O)[C@H](CC(C)C)NC(=O)[C@H](Cc1ccccc1)NC(=O)CNC(=O)[C@@H](NC(=O)[C@@H](N)Cc1ccc(O)cc1)[C@@H](C)O)C(N)=O` (H-YTGFLANL[Aib]EKALKS(βGlc)L-NH2), the Ki stood at 21 nM in assay [1], 39 nM on Mu-type opioid receptor and 9.7 nM in assay [2].

On to `CC(C)C[C@H](NC(=O)[C@H](CO[C@@H]1O[C@H](CO)[C@@H](O)[C@H](O)[C@H]1O)NC(=O)[C@H](CCCCN)NC(=O)[C@H](CC(C)C)NC(=O)[C@H](C)NC(=O)[C@H](CCCCN)NC(=O)[C@H](CCC(=O)O)NC(=O)C(C)(C)NC(=O)[C@H](CC(C)C)NC(=O)[C@H](CC(N)=O)NC(=O)[C@H]1CCCN1C(=O)[C@H](CC(C)C)NC(=O)[C@H](Cc1ccccc1)NC(=O)CNC(=O)[C@@H](NC(=O)[C@@H](N)Cc1ccc(O)cc1)[C@@H](C)O)C(N)=O`, for which the values for the Ki (in assay [1] (cho); on Mu-type opioid receptor (cho); in assay [2] (cho)) were 73 nM, 27 nM and 78 nM, respectively.

For `CC(C)C[C@H](NC(=O)[C@H](CO[C@@H]1O[C@H](CO)[C@@H](O)[C@H](O)[C@H]1O)NC(=O)CCCNC(=O)[C@H](CC(C)C)NC(=O)[C@H](Cc1ccccc1)NC(=O)CNC(=O)[C@@H](NC(=O)[C@@H](N)Cc1ccc(O)cc1)[C@@H](C)O)C(N)=O` (H-YTGFL[GABA]S(βGlc)L-NH2), the Ki in assay [1] is 15 nM; on Mu-type opioid receptor it was 6.6 nM; in assay [2] it was 71 nM. The results for the A50 with Mus musculus [4] and with Mus musculus [5] were 0.06 nmol and 2.54 µmol/kg, respectively.

With `CC(C)C[C@H](NC(=O)[C@H](CO[C@@H]1O[C@H](CO)[C@@H](O)[C@H](O)[C@H]1O)NC(=O)[C@H](CCCCN)NC(=O)[C@H](CC(C)C)NC(=O)[C@H](C)NC(=O)[C@H](CCCCN)NC(=O)[C@H](CCC(=O)O)NC(=O)C(C)(C)NC(=O)[C@H](CC(C)C)NC(=O)[C@H](CC(N)=O)NC(=O)[C@@H]1CCCN1C(=O)[C@H](Cc1ccccc1)N(C)C(=O)CNC(=O)[C@@H](C)NC(=O)[C@@H](N)Cc1ccc(O)cc1)C(N)=O`, the Ki on Mu-type opioid receptor was found to be 8.8 nM; in assay [2] it was 340 nM. Moreover, in assay [3], the Activity came to 31%.

`CC(C)C[C@H](NC(=O)[C@H](CO[C@@H]1O[C@H](CO)[C@@H](O)[C@H](O)[C@H]1O)NC(=O)[C@H](CCCCN)NC(=O)[C@H](CC(C)C)NC(=O)[C@H](C)NC(=O)[C@H](CCCCN)NC(=O)[C@H](CCC(=O)O)NC(=O)C(C)(C)NC(=O)[C@H](CC(C)C)NC(=O)[C@H](CC(N)=O)NC(=O)CNC(=O)CNC(=O)[C@H](Cc1ccccc1)N(C)C(=O)CNC(=O)[C@@H](C)NC(=O)[C@@H](N)Cc1ccc(O)cc1)C(N)=O`: the Ki in assay [1] stood at 1500 nM; on Mu-type opioid receptor, 2.8 nM; in assay [2], 59 nM.

As for `CC(C)C[C@H](NC(=O)[C@H](CO[C@@H]1O[C@H](CO)[C@@H](O)[C@H](O)[C@H]1O)NC(=O)[C@H](CCCCN)NC(=O)[C@H](CC(C)C)NC(=O)[C@H](C)NC(=O)[C@H](CCCCN)NC(=O)[C@H](CCC(=O)O)NC(=O)C(C)(C)NC(=O)[C@H](CC(C)C)NC(=O)[C@H](CC(N)=O)NC(=O)CNC(=O)[C@H](CC(C)C)NC(=O)[C@H](Cc1ccccc1)NC(=O)CNC(=O)[C@@H](NC(=O)[C@@H](N)Cc1ccc(O)cc1)[C@@H](C)O)C(N)=O` (H-YTGFLGNL[Aib]EKALKS(βGlc)L-NH2), the Ki turned out to be 31 nM in assay [1], 26 nM at Mu-type opioid receptor and 14 nM in assay [2].

Consider `CC(C)C[C@H](NC(=O)[C@H](CO[C@@H]1O[C@H](CO)[C@@H](O)[C@H](O)[C@H]1O)NC(=O)[C@H](CCCCN)NC(=O)[C@H](CC(C)C)NC(=O)[C@H](C)NC(=O)[C@H](CC(N)=O)NC(=O)[C@H](CCCCN)NC(=O)C(C)(C)NC(=O)[C@H](CC(C)C)NC(=O)[C@H](CC(N)=O)NC(=O)CNC(=O)CNC(=O)[C@H](Cc1ccccc1)N(C)C(=O)CNC(=O)[C@@H](C)NC(=O)[C@@H](N)Cc1ccc(O)cc1)C(N)=O`, for which the Ki in assay [1] came to 430 nM; at Mu-type opioid receptor, 0.24 nM; in assay [2], 11 nM.

For `CC(C)C[C@H](NC(=O)[C@H](CO)NC(=O)CCCNC(=O)[C@H](CC(C)C)NC(=O)[C@H](Cc1ccccc1)NC(=O)CNC(=O)[C@@H](NC(=O)[C@@H](N)Cc1ccc(O)cc1)[C@@H](C)O)C(N)=O` (H-YTGFL[GABA]SL-NH2), the values for the Ki (in assay [1]; at Mu-type opioid receptor; in assay [2]) were 6.6 nM, 3.8 nM and 39 nM, respectively. For the same compound, the results for the A50 with Mus musculus [4] and in the assay with Mus musculus [5] were 0.06 nmol and over 11.3 µmol/kg, respectively.
